The results in this text go back to ChEMBL document CHEMBL4680229, “Design, synthesis and bioactivity study of N-salicyloyl tryptamine derivatives as multifunctional agents for the treatment of neuroinflammation” (Eur J Med Chem, 2020).

The subject of data set [1] is BV-2. The data set is described as follows: Antiinflammatory activity against LPS-induced mouse BV-2 cells assessed as increase in IL-10 production at 40 uM after 24 hrs by ELISA. It counts as functional, cell-based. In outline:
(§1)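 BV2 cells at 5×10^5 cells/mL stimulated with LPS 1 μg/mL; compound at 10, 20 or 40 μM final for 24 h, DMSO in blanks. Supernatant TNF-α and IL-10 measured by sandwich ELISA and PGE2 by competitive ELISA, OD at 450 nm; at least three independent experiments.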

In data set [2] the test system is BV-2. The data set is described as follows: Antiinflammatory activity against LPS-induced mouse BV-2 cells assessed as decrease in ROS production at 10 to 40 uM after 6 hrs by DCFH-DA fluorescence probe based flow cytometric analysis. The format is functional, cell-based. To be noted: dose 10-40 µM. In outline:
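BV2 cells with LPS 1 μg/mL and compound at 10, 20 or 40 μM for 6 h, then DCFH-DA 20 μM final for 30 min at 37 °C. Washed in cold PBS and read by flow cytometry, excitation 485 nm and emission 530 nm.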

Data set [3] deals with T1, Prostaglandin G/H synthase 2 (Mus musculus) (UniProt Q05769).
T1 sequence (whole entry): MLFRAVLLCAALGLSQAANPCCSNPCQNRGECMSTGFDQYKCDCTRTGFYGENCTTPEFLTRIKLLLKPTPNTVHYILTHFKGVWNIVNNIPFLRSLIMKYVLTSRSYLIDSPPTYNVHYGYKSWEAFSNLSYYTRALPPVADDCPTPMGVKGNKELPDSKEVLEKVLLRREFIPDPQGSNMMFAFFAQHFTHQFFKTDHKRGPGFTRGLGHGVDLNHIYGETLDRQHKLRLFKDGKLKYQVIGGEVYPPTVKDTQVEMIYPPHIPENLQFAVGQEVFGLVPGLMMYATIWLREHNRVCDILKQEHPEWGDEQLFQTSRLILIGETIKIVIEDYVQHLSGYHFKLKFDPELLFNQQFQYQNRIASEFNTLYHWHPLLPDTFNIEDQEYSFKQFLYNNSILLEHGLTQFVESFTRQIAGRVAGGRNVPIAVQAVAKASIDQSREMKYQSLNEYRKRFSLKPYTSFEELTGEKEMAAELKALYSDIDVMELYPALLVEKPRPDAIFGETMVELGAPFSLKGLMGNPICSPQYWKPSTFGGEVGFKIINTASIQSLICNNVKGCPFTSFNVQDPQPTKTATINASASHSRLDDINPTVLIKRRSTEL
The experiment in a line: Inhibition of COX2 in LPS-induced mouse BV-2 cells assessed as reduction in PGE2 production after 24 hrs by ELISA. The format is cell-based. Summed up:
as §1

The subject of data set [4] is BV-2. The experiment in a line: Antiinflammatory activity against LPS-induced mouse BV-2 cells assessed as decrease in COX2 protein expression at 40 uM after 24 hrs by Western blot analysis. It counts as functional, cell-based. Summed up:
(§2)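 BV2 cells in DMEM with 10% FBS; LPS 1 μg/mL plus compound at 10, 20 or 40 μM final for 24 h. Lysates in RIPA with 1 mM PMSF; 30 μg protein on 8% SDS-PAGE and blotted for iNOS and COX-2, GAPDH as reference; ECL detection and densitometry; at least three independent experiments.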

The next data set relates to C6. The experiment in a line: Antiinflammatory activity against LPS-induced rat C6 cells assessed as decrease in GFAP protein expression at 20 uM after 24 hrs by DAPI staining based confocal laser microscopic method. The format is functional, cell-based. In outline: (§3)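 Cells on glass slides with compound at 20 μM final for 24 h: C6 with LPS 10 μg/mL stained for GFAP, BV2 with LPS 1 μg/mL stained for Iba-1. Fixed in 4% paraformaldehyde, blocked in 1% BSA/0.3% Triton X-100, primary antibody 1:100 overnight at 4 °C, secondary 1:200, DAPI mount, confocal imaging. Intensity given as % of LPS group, n = 3.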

Data set [5] has as its system BV-2. The data set is described as follows: Antiinflammatory activity against LPS-induced mouse BV-2 cells assessed as decrease in iba-1 protein expression at 20 uM after 24 hrs by DAPI staining based confocal laser microscopic method. It counts as functional, cell-based. In outline: as §3
Data set [6] in a line: Toxicity in Kunming mouse assessed as changes in heart at 1000 mg/kg, po after 14 days. It counts as organism-based. The note with it: in vivo, 336 h, time 14 day. Summed up: (§4)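 Mice, five male and five female, given a single oral dose of 1000 mg/kg and observed for behaviour for 14 days. Heart, liver, kidney and stomach then examined grossly and after H&E staining, compared with vehicle controls.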

A short description of data set [7]: Toxicity in LPS-induced hippocampal neuroinflammatory Kunming mouse model assessed as behavioral changes at 50 mg/kg, ip administered bid for 6 days […]. The format is organism-based. The note with it: in vivo, 144 h, time 6 day. Summed up: (§5)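 Male Kunming mice (8 weeks, 20–25 g, n = 10/group) were anaesthetised with i.p. chloral hydrate, then given LPS (3 μL of 10 mg/mL) into the lateral ventricle at 0.5 μL/min; sham mice received 3 μL saline. Compound was then given i.p. at 50 mg/kg in saline with 1% methyl cellulose for six consecutive days. Behaviour and deaths were recorded, and hippocampal slices were Nissl-stained.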

Data set [8] is described as follows: Toxicity in Kunming mouse assessed as behavioral changes at 1000 mg/kg, po up to 14 days. The format is organism-based. To be noted: in vivo, 336 h, time <=14 day. Summed up:
as §4

Data set [9] can be described thus: Toxicity in Kunming mouse assessed as changes in liver at 1000 mg/kg, po after 14 days. The format is organism-based. The note with it: in vivo, 336 h, time 14 day. Summed up:
as §4

Data set [10] in a line: Toxicity in Kunming mouse assessed as changes in kidney at 1000 mg/kg, po after 14 days. It counts as organism-based. The note with it: in vivo, 336 h, time 14 day. In outline:
as §4

Data set [11] can be described thus: Tmax in Sprague-Dawley rat at 50 mg/kg, ip up to 24 hrs by LC-MS analysis. It counts as ADME, organism-based. To be noted: in vivo. In outline:
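Male Sprague-Dawley rats, six per group, single 50 mg/kg intraperitoneal dose; parameters derived by non-compartmental analysis using the linear trapezoidal method; mean ± SD, n = 6.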

The next data set is filed under the species Homo sapiens. The experiment in a line: Selectivity index, ratio of IC50 for inhibition of human COX1 to IC50 for inhibition of human COX2.
Data set [12] relates to BV-2. The data set is described as follows: Antiinflammatory activity against LPS-induced mouse BV-2 cells assessed as decrease in INOS protein expression at 40 uM after 24 hrs by Western blot analysis relative to control. It counts as functional. In outline:
as §2

Data set [13] can be described thus: Toxicity in LPS-induced hippocampal neuroinflammatory Kunming mouse model assessed as death at 50 mg/kg, ip administered bid for 6 days […]. The note with it: in vivo, 144 h, time 6 day. The format is organism-based. In outline:
as §5

The target in data set [14] is Prostaglandin G/H synthase 1 (Homo sapiens) (UniProt P23219). The experiment in a line: Inhibition of human COX1 assessed as reduction in PGF2alpha formation using arachidonic acid as substrate incubated for 10 mins by ELISA.
Data set [15] can be described thus: Toxicity in Kunming mouse assessed as changes in stomach at 1000 mg/kg, po after 14 days. It counts as organism-based. The note with it: in vivo, 336 h, time 14 day. In outline:
as §4

Data set [16] deals with Mus musculus. The data set is described as follows: Antiinflammatory activity against LPS-induced hippocampal neuroinflammatory Kunming mouse model assessed as increase in integral neurons at 50 mg/kg, ip administered bid for 6 days by Nissl staining based microscopic method. To be noted: time 6.0 day. It counts as functional, organism-based.
The test system of data set [17] is Mus musculus. The data set is described as follows: Antiinflammatory activity against LPS-induced hippocampal neuroinflammatory Kunming mouse model assessed as reduction in GFAP level in hippocampus at 50 mg/kg, ip administered bid for 6 days by DAPI staining based microscopic method. It counts as functional, organism-based. The note with it: time 6.0 day.

Calls of active or inactive are those of the source. The rule behind the calls is not given here.

For the molecule `O=C(NCCc1c[nH]c2ccc(O)cc12)c1ccccc1Nc1ccccc1`, the outcome in the data set on BV-2 [1], in the data set on BV-2 [2], in the data set with BV-2 [4], in the data set with C6, in the data set with BV-2 [5] and in the data set on Mus musculus [16] was Active. In the data set on Mus musculus [17], the result was Active. Further, in [3], the inhibition result is “Dose-dependent effect”. Moreover, the Activity entry in data set [6], in data set [7], in [8], in [9], in data set [10] and in data set [13] was “Non-Toxic” each time. For the same molecule, the Activity result in data set [15] was “Non-Toxic”. Moreover, the Tmax in [11] was 55.2 min. In addition, the Ratio IC50 in the data set listed under Homo sapiens stood at 0.76. For the same molecule, the result in the data set on BV-2 [12] was inactive. Moreover, the IC50 in [14] worked out at 0.38 µM.

As for `Cc1ccc(C(=O)NCCc2c[nH]c3ccccc23)c(O)c1`, the outcome with BV-2 [1], with BV-2 [2], with C6, in the data set on BV-2 [5], in the data set with Mus musculus [16] and in the data set on Mus musculus [17] was Active. The inhibition result in data set [3] is “Dose-dependent effect”. Besides, the outcome in the data set with BV-2 [4] was inactive. The Activity result was “Non-Toxic” in data set [6]; “Non-Toxic” in [7]; “Non-Toxic” in data set [8]; “Non-Toxic” in [9]; “Non-Toxic” in [10]; 100% in the data set on BV-2 [12]. For the same molecule, the Activity entry in data set [13] and in data set [15] was “Non-Toxic” each time. Further, in [11], the time to peak (Tmax) turned out to be 11.4 min. Further, the Ratio IC50 in the data set listed under Homo sapiens was 3.95. In addition, the IC50 in data set [14] came to 16.4 µM.
